Measured values published in ChEMBL document CHEMBL1138302, “Diaryl dihydropyrazole-3-carboxamides with significant in vivo antiobesity activity related to CB1 receptor antagonism: synthesis, biological evaluation, and molecular modeling in the homology model” (J Med Chem, 2007).
One block for each molecule: values may come before it. Activity calls are given as the source filed them.

How the values were obtained:
[1] = test system: Rattus norvegicus; experiment: Inhibition of body weight gain in Zucker fa/fa rat at 10 mg/kg, po; type: functional, organism-based; set-up: dose 10 mg/kg
How it was run: (§1)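 Individually housed female obese Zucker fa/fa rats, groups of six, dosed orally daily 1 h before dark phase for 60 days; body weight recorded daily. Day 61 morning retro-orbital blood drawn and serum triglyceride measured by colorimetric kit. One-way ANOVA with Dunnett's test versus control.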

[2] = test system: Rattus norvegicus; experiment: Reduction in serum triglyceride level in Zucker fa/fa rat at 10 mg/kg, po after 60 days; type: functional, organism-based; set-up: dose 10 mg/kg; how it was run: as §1
[3] = test system: Rattus norvegicus; experiment: Inhibition of sucrose intake in Zucker fa/fa rat at 10 mg/kg, po after 4 hrs; type: functional; settings: for inhibition in vivo at 10 mg/kg: Rattus norvegicus, Zucker, po, 4 h
How it was run: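 Female Zucker fa/fa rats (10-12 weeks, 300-350 g) trained six consecutive days on 5% sucrose with food and water withdrawn; day 7 randomized (n=6), dosed orally 10 mg/kg in 0.5% carboxymethylcellulose (2 mL/kg), exposed to sucrose 1 h later for 4 h. Consumption measured; % inhibition vs vehicle control; one-way ANOVA with Dunnett's test.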

[4] = Tmax in fasted Zucker fa/fa rat at 30 mg/kg, po; type: ADME, organism-based; set-up: dose 30 mg/kg, route oral; settings: in vivo
How it was run: (§2)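 Overnight-fasted female obese Zucker fa/fa rats (n=6), single 30 mg/kg oral dose as suspension in 0.5% carboxymethylcellulose sodium in water. Retro-orbital serial bleeds at 10, 20, 40 min and 1, 2, 4, 6, 8, 24, 48 h; plasma extracted liquid-liquid and quantified by LC-MS against spiked-matrix calibration with internal standard. Noncompartmental parameters computed.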

[5] = Cmax in fasted Zucker fa/fa rat at 30 mg/kg, po; type: ADME, organism-based; set-up: dose 30 mg/kg, route oral; settings: in vivo; how it was run: as §2
[6] = Half life in fasted Zucker fa/fa rat at 30 mg/kg, po; type: ADME, organism-based; set-up: dose 30 mg/kg, route oral; settings: in vivo; how it was run: as §2
[7] = AUC (0 to infinity) in fasted Zucker fa/fa rat at 30 mg/kg, po; type: ADME, organism-based; set-up: time infinity, dose 30 mg/kg, route oral; settings: plasma; how it was run: as §2
[8] = Drug concentration in fasted Zucker fa/fa rat brain at 30 mg/kg, po after 3 hrs; type: ADME, organism-based; set-up: dose 30 mg/kg, route oral; settings: read-out: Drug uptake
How it was run: (§3)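 Female obese Zucker fa/fa rats (n=6), fasted, single oral 30 mg/kg in 0.5% carboxymethylcellulose; blood, brain and white adipose tissue taken at 3 h. Tissues saline-washed and homogenized in Tris buffer pH 7.4; plasma and homogenates liquid-liquid extracted and assayed by LC-MS (cyano column, ammonium acetate/TFA–acetonitrile 30:70). Values mean ± SEM.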

[9] = Drug concentration in fasted Zucker fa/fa rat white adipose tissue at 30 mg/kg, po after 3 hrs; type: ADME, organism-based; set-up: dose 30 mg/kg, route oral; settings: read-out: Drug uptake; how it was run: as §3
[10] = Drug concentration in fasted Zucker fa/fa rat plasma at 30 mg/kg, po after 3 hrs; type: ADME, organism-based; set-up: dose 30 mg/kg, route oral; how it was run: as §3
[11] = target: Cannabinoid receptor 1 (Homo sapiens, UniProt P21554); experiment: biochemical; type: cell-based, HEK293
Sequence of Cannabinoid receptor 1 (P21554 whole entry): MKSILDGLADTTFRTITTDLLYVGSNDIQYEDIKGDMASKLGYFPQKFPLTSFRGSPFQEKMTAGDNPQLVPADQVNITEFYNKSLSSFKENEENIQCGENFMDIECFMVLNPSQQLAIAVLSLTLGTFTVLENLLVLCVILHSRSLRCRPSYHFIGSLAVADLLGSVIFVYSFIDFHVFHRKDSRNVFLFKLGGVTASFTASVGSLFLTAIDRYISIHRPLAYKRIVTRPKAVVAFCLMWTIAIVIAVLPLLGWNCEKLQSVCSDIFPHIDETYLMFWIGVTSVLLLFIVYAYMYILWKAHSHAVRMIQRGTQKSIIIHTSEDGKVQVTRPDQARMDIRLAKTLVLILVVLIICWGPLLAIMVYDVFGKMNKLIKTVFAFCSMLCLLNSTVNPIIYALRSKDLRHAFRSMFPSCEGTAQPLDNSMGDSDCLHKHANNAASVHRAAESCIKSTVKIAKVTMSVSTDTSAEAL

[12] = target: Cannabinoid receptor 2 (Homo sapiens, UniProt P34972); experiment: Displacement of [3H]WIN-552122 from human recombinant CB2 receptor expressed in CHOK1 cells; type: cell-based, CHO-K1
Sequence of Cannabinoid receptor 2 (P34972 whole entry): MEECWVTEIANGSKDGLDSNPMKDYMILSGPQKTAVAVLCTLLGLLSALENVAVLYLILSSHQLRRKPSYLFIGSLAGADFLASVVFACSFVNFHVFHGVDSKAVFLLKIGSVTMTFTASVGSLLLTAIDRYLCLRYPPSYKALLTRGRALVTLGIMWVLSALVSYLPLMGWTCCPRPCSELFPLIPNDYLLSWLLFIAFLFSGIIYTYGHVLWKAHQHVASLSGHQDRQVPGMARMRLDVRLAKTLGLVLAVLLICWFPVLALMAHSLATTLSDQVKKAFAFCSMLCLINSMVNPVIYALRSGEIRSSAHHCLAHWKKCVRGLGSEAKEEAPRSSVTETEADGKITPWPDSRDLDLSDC

[13] = test system: Mus musculus; experiment: Effect on locomotor activity in Swiss albino mouse tetrad model assessed as number of squares crossed in 5 mins at 1 mg/kg po after 35 mins in presence of 1 mg/kg cannabinoid agonist WIN-55212-2 relative to control; type: functional
How it was run: (§4)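 Female Swiss albino mice (10-12 weeks, 25-30 g), n=6, dosed orally in 0.5% carboxymethylcellulose (10 mL/kg); 1 h later WIN-55212-2 1 mg/kg iv in 0.01% Tween 80/5% DMSO saline. From 30 min on: rectal temperature before and after treatment; hot plate 55 °C, %MPE, 30 s cutoff; ring-test immobility over 5 min; open-field squares crossed in 5 min at 35 min. Compared with WIN-treated controls.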

[14] = test system: Mus musculus; experiment: Effect on locomotor activity in Swiss albino mouse tetrad model assessed as number of squares crossed in 5 mins at 3 mg/kg po after 35 mins in presence of 1 mg/kg cannabinoid agonist WIN-55212-2 relative to control; type: functional; how it was run: as §4
[15] = test system: Mus musculus; experiment: Effect on locomotor activity in Swiss albino mouse tetrad model assessed as number of squares crossed in 5 mins at 10 mg/kg po after 35 mins in presence of 1 mg/kg cannabinoid agonist WIN-55212-2 relative to control; type: functional; how it was run: as §4
[16] = test system: Mus musculus; experiment: Effect on locomotor activity in Swiss albino mouse tetrad model assessed as number of squares crossed in 5 mins at 30 mg/kg po after 35 mins in presence of 1 mg/kg cannabinoid agonist WIN-55212-2 relative to control; type: functional; how it was run: as §4
[17] = test system: Mus musculus; experiment: Effect on catalepsy in Swiss albino mouse tetrad model assessed as immobility for 5 mins at 30 mg/kg po after 30 mins by ring test in presence of 1 mg/kg cannabinoid agonist WIN-55212-2 relative to control; type: functional; how it was run: as §4
[18] = test system: Mus musculus; experiment: Analgesic activity in Swiss albino mouse tetrad model at 1 mg/kg po by hot plate test in presence of 1 mg/kg cannabinoid agonist WIN-55212-2 relative to control; type: functional; how it was run: as §4
[19] = test system: Mus musculus; experiment: Effect on change in body temperature in Swiss albino mouse tetrad model at 1 mg/kg po in presence of 1 mg/kg cannabinoid agonist WIN-55212-2 relative to control; type: functional; how it was run: as §4
[20] = test system: Mus musculus; experiment: Effect on change in body temperature in Swiss albino mouse tetrad model at 3 mg/kg po in presence of 1 mg/kg cannabinoid agonist WIN-55212-2 relative to control; type: functional; how it was run: as §4
[21] = test system: Mus musculus; experiment: Effect on change in body temperature in Swiss albino mouse tetrad model at 10 mg/kg po in presence of 1 mg/kg cannabinoid agonist WIN-55212-2 relative to control; type: functional; how it was run: as §4
[22] = test system: Mus musculus; experiment: Effect on change in body temperature in Swiss albino mouse tetrad model at 30 mg/kg po in presence of 1 mg/kg cannabinoid agonist WIN-55212-2 relative to control; type: functional; how it was run: as §4
[23] = test system: Mus musculus; experiment: Effect on catalepsy in Swiss albino mouse tetrad model assessed as immobility for 5 mins at 1 mg/kg po after 30 mins by ring test in presence of 1 mg/kg cannabinoid agonist WIN-55212-2 relative to control; type: functional; how it was run: as §4
[24] = test system: Mus musculus; experiment: Effect on catalepsy in Swiss albino mouse tetrad model assessed as immobility for 5 mins at 3 mg/kg po after 30 mins by ring test in presence of 1 mg/kg cannabinoid agonist WIN-55212-2 relative to control; type: functional; how it was run: as §4
[25] = test system: Mus musculus; experiment: Effect on catalepsy in Swiss albino mouse tetrad model assessed as immobility for 5 mins at 10 mg/kg po after 30 mins by ring test in presence of 1 mg/kg cannabinoid agonist WIN-55212-2 relative to control; type: functional; how it was run: as §4
[26] = test system: Mus musculus; experiment: Analgesic activity in Swiss albino mouse tetrad model at 3 mg/kg po by hot plate test in presence of 1 mg/kg cannabinoid agonist WIN-55212-2 relative to control; type: functional; how it was run: as §4
[27] = test system: Mus musculus; experiment: Analgesic activity in Swiss albino mouse tetrad model at 10 mg/kg po by hot plate test in presence of 1 mg/kg cannabinoid agonist WIN-55212-2 relative to control; type: functional; how it was run: as §4
[28] = test system: Mus musculus; experiment: Analgesic activity in Swiss albino mouse tetrad model at 30 mg/kg po by hot plate test in presence of 1 mg/kg cannabinoid agonist WIN-55212-2 relative to control; type: functional; how it was run: as §4

SMILES: O=C(NN1CCOCC1)C1=NN(c2ccc(Cl)cc2Cl)C(c2ccc(Cl)cc2)C1 (racemic; form 2)
Activity [1]: Active
Activity [2]: Active

SMILES: O=C(NN1CCOCC1)C1=NN(c2ccc(Cl)cc2Cl)C(c2ccc(Cl)s2)C1 (stereo not drawn)
inhibition in vivo at 10 mg/kg [3]: 16.7%

SMILES: O=C(NN1CCOCC1)C1=NN(c2ccc(Cl)cc2Cl)C(c2cccnc2)C1 (stereo not drawn)
inhibition in vivo at 10 mg/kg [3]: 4%

SMILES: O=C(NN1CCOCC1)C1=NN(c2ccc(Cl)cc2Cl)C(c2ccc(Cl)cc2)C1 (stereo not drawn)
Inhibition [3]: 34.2%

SMILES: O=C(NN1CC2CCCC2C1)C1=NN(c2ccc(Cl)cc2Cl)C(c2ccc(Cl)cc2)C1 (stereo not drawn)
inhibition in vivo at 10 mg/kg [3]: 3.6%

SMILES: O=C(NN1CCOCC1)C1=NN(c2ccc(Cl)cc2)C(c2ccc(Cl)cc2)C1 (stereo not drawn)
inhibition in vivo at 10 mg/kg [3]: 8.1%

Tmax [4]: 3.7 h
Cmax [5]: 510 ng/mL
half-life [6]: 17.6 h
AUC(0-inf) [7]: 10000 ng·h/mL
concentration at 3 h [8]: 4860 ng/g
concentration at 3 h [9]: 6310 ng/g
concentration at 3 h [10]: 1400 ng/mL
Ki [11]: 0.15 µM
Ki [12]: 24.5 µM
SMILES: O=C(NN1CCOCC1)C1=NN(c2ccc(Cl)cc2Cl)C(c2ccc(Cl)cc2)C1.O=S(=O)(O)O (single isomer, unassigned; 30)
Inhibition ([3]; 10 mg/kg): 58.6%
Activity [13]: 0.4
Activity [14]: 3
Activity [15]: 13.25
Activity [16]: 25
Activity [17]: 18.23%
MPE [18]: 24%
Activity [19]: -4.24 °C
Activity [20]: -2.1 °C
Activity [21]: -0.15 °C
Activity [22]: 0.15 °C
Activity [23]: 85.2%
Activity [24]: 33.75%
Activity [25]: 14.2%
MPE [26]: 12%
MPE [27]: -0.15%
MPE [28]: 11.5%

SMILES: O=C(NN1CCOCC1)C1=NN(c2ccc(Cl)cc2Cl)C(c2cccs2)C1 (stereo not drawn)
inhibition in vivo at 10 mg/kg [3]: 3%

SMILES: Cl.O=C(NN1CCOCC1)C1=NN(c2ccc(Cl)cc2Cl)C(c2ccc(Cl)cc2)C1 (single isomer, unassigned; 27)
Inhibition ([3]; 10 mg/kg): 30.1%

SMILES: O=C(NN1CCOCC1)C1=NN(c2ccc(Cl)cc2Cl)C(c2ccc(Cl)cc2)C1 (single isomer, unassigned; 30)
Activity [1]: Active
Activity [2]: Active

SMILES: CN1CCN(NC(=O)C2=NN(c3ccc(Cl)cc3Cl)C(c3ccc(Cl)cc3)C2)CC1 (stereo not drawn)
inhibition in vivo at 10 mg/kg [3]: 22.6%

SMILES: Cl.O=C(NN1CCOCC1)C1=NN(c2ccc(Cl)cc2Cl)C(c2ccc(Cl)cc2)C1 (stereo in doubt; 29)
Inhibition ([3]; 10 mg/kg): 42.2%

SMILES: O=C(NN1CCOCC1)C1=NN(c2ccc(Cl)cc2Cl)C(c2ccc3c(c2)OCO3)C1 (stereo not drawn)
inhibition in vivo at 10 mg/kg [3]: 17%

SMILES: O=C(NN1CCCCCC1)C1=NN(c2ccc(Cl)cc2Cl)C(c2ccc(Cl)cc2)C1 (stereo not drawn)
inhibition in vivo at 10 mg/kg [3]: 8.4%

Ki [11]: 0.475 µM
Ki [12]: 26.4 µM
SMILES: O=C(NN1CCOCC1)C1=NN(c2ccc(Cl)cc2Cl)C(c2ccc(Cl)cc2)C1.O=S(=O)(O)O (single isomer, unassigned; 28)
Inhibition ([3]; 10 mg/kg): 15.4%

Ki [11]: 0.334 µM
Ki [12]: 21.7 µM
SMILES: O=C(NN1CCOCC1)C1=NN(c2ccc(Cl)cc2Cl)C(c2ccc(Cl)cc2)C1.O=S(=O)(O)O (racemic; form 2)
Inhibition ([3]; 10 mg/kg): 36.4%

SMILES: Cl.O=C(NN1CCOCC1)C1=NN(c2ccc(Cl)cc2Cl)C(c2ccc(Cl)cc2)C1 (racemic; form 1)
Inhibition ([3]; 10 mg/kg): 34.5%
